Results from ChEMBL document CHEMBL1131173, “Alkoxypsoralens, novel nonpeptide blockers of Shaker-type K+ channels: synthesis and photoreactivity” (J Med Chem, 1998).

Columns and labels:
[1] = molecular target: T1, Potassium voltage-gated channel subfamily A member 1 (Homo sapiens, UniProt Q09470); assay: K+ channel blocking activity as blockade at 25 uM in Xenopus laevis Ranvier nodes; type: functional
Summary of the method: (§1)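 On the Ranvier node, compound was tested at 25 µM. Steady-state K+ current block (BK) was normalized to currents in normal bathing medium. Peak Na+ current block was measured at 70 mV pulse amplitude and normalized the same way. Selectivity S = BK/BNa.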

[2] = molecular target: T1, Potassium voltage-gated channel subfamily A member 1; assay: Selectivity of K+ current blockade given by Bk/BNa in Xenopus laevis; type: functional; summary of the method: as §1
[3] = Compound was tested for production of singlet oxygen, measured as decrease in absorbance of N,N-dimethyl-p-nitrosoaniline (RNO) at 440 nm after 5 hr of UV-A irradiation; type: ADME; settings: 10 µM
Summary of the method: (§2)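 Singlet oxygen generation by compound at 10 µM in O2-saturated solution, read as RNO bleaching. Absorbance decrease was measured at 440 nm after 5 h of UV-A irradiation (4.5 mW/cm2, incident dose 81 J/cm2).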

Artemia salina [4] = assay: Photoinduced dose modification against nauplii of Artemia salina; type: functional
Summary of the method: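 Artemia salina nauplii were collected 48 h after hatching, ten per vial in 3 mL seawater, with compound from 100 nM upward; methanol was the vehicle. Vials were incubated at 25 °C under daylight or with added UV-A (1.3 mW/cm2, incident dose 112 J/cm2). Dead nauplii were counted at 24 h to give LC50. Assays were run in triplicate.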

[5] = molecular target: T2, Voltage-gated potassium channel KCNC1 (Homo sapiens, UniProt P48547); assay: Blockade of peak K+ currents against Kv3.1 gene; type: functional
T2 sequence (P48547 whole entry): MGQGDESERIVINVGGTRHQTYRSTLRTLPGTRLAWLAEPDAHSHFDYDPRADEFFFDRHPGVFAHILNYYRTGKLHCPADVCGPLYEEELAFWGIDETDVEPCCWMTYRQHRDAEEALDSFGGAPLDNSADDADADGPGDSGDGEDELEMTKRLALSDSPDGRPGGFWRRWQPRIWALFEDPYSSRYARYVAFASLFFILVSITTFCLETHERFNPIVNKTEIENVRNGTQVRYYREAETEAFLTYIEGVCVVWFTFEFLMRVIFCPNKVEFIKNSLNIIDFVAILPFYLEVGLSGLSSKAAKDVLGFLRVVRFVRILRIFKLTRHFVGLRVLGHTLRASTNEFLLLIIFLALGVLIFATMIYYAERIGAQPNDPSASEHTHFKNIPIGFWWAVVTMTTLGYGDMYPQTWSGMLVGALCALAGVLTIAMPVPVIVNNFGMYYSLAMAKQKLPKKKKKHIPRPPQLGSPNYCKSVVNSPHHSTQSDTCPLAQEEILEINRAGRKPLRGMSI
Summary of the method: (§3)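 Channels expressed in mammalian cells and recorded by whole-cell patch clamp. Each compound was applied at several concentrations, and the apparent dissociation constant Kd was calculated for block of peak K+ current.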

[6] = molecular target: Potassium voltage-gated channel subfamily A member 3 (Mus musculus, UniProt P16390); assay: Blockade of peak Kv1.3 potassium currents; type: functional; summary of the method: as §3
Sequence of Potassium voltage-gated channel subfamily A member 3 (P16390 whole entry): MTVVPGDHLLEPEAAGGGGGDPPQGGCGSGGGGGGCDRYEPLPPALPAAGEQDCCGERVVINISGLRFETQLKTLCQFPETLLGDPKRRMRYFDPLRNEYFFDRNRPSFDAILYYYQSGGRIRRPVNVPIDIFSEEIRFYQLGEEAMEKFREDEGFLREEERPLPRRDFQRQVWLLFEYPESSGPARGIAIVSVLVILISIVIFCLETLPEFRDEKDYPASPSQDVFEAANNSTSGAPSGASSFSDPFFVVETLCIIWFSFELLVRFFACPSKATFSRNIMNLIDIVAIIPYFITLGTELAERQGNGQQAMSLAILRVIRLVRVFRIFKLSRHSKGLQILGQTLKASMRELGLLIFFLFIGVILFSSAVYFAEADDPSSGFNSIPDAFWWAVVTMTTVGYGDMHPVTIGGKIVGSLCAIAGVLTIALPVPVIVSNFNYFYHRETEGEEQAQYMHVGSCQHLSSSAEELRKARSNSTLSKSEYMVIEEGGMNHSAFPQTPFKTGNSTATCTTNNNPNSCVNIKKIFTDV

[7] = molecular target: T1, Potassium voltage-gated channel subfamily A member 1; assay: Blockade of peak K+ currents against Kv1.1 gene; type: functional; summary of the method: as §3
[8] = molecular target: Potassium voltage-gated channel subfamily A member 2 (Homo sapiens, UniProt P16389); assay: Blockade of peak K+ currents against Kv1.2 gene; type: functional; summary of the method: as §3
Sequence of Potassium voltage-gated channel subfamily A member 2 (P16389 whole entry): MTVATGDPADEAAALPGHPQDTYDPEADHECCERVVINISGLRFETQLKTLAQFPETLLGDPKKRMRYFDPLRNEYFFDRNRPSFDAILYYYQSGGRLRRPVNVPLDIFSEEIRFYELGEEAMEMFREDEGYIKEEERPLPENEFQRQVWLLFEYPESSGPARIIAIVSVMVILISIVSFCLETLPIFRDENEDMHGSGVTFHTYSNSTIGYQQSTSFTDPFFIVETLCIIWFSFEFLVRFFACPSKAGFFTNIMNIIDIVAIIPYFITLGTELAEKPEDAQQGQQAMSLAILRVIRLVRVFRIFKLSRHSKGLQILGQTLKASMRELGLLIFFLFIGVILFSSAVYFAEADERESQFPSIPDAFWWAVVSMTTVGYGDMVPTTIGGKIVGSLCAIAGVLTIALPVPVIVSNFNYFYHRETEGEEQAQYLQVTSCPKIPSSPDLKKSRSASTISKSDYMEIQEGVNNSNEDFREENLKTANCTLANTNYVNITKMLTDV

Nucleic Acid [9] = assay: Photobinding to Poly(dA-dT)-Poly(dA-dT)-DNA after UV-A irradiation; type: nucleic-acid assay
Summary of the method: (§4)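 Poly(dA-dT)-poly(dA-dT) at 10 µM in 0.1 M MOPS, pH 7.0, with compound at a 1:1 compound:DNA ratio. Samples were kept 30 min in the dark or irradiated 30 min at 365 nm (4.5 mW/cm2, 8.1 J/cm2). Melting profiles gave ΔTm = Tm(DNA+drug) − Tm(DNA), as the mean of three determinations.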

Nucleic Acid [10] = assay: Photobinding to Poly(dA-dT)-Poly(dA-dT)-DNA in dark, determined by the shift of thermal transition temperature; type: nucleic-acid assay; summary of the method: as §4
[11] = (§5) Compound was tested for in vitro phototoxicity against nauplii of Artemia salina after UV-irradiation
Summary of the method: (§6)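 Artemia salina nauplii were hatched for 48 h, and ten per vial were placed in 3 mL seawater containing compound from 100 nM upward in methanol. Incubation was at 25 °C either under daylight or under added UV-A (1.3 mW/cm2, incident dose 112 J/cm2). Dead nauplii were counted at 24 h to give LC50. Run in triplicate.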

[12] = (§7) Compound was tested for in vitro phototoxicity against nauplii of Artemia salina in daylight; summary of the method: as §6
[13] = compound was tested for production of singlet oxygen, measured as decrease in absorbance of N,N-dimethyl-p-nitrosoaniline (RNO) at 440 nm after 5 hr of UV-A irradiation; type: ADME; settings: 10 µM; summary of the method: as §2
Artemia salina [14] = assay: as §5; type: functional; settings: light or radiation study; summary of the method: as §6
Artemia salina [15] = assay: as §7; type: functional; settings: light or radiation study; summary of the method: as §6
[16] = molecular target: Potassium voltage-gated channel subfamily A member 5 (Homo sapiens, UniProt P22460); assay: Blockade of peak K+ currents against Kv1.5 gene; type: functional
Sequence of Potassium voltage-gated channel subfamily A member 5 (P22460 whole entry): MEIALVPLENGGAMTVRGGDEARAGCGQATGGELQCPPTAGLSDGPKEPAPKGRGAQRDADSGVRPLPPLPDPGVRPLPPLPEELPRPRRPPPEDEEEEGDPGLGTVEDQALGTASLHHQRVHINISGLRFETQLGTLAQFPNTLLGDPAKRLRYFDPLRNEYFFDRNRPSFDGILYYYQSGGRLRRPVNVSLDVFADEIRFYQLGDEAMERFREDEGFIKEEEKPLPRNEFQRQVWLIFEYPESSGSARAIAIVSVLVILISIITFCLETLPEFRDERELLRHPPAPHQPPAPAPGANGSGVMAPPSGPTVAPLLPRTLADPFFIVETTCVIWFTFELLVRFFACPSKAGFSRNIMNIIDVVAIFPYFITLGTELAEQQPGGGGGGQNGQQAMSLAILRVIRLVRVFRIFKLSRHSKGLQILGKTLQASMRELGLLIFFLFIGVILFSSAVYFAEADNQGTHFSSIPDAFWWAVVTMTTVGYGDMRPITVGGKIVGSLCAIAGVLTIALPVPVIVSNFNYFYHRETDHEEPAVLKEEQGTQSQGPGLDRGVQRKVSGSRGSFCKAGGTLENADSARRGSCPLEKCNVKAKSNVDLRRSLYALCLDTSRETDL
Summary of the method: (§8)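 Whole-cell patch-clamp recording of cloned channels expressed in mammalian cells. Each compound was tested at several concentrations, and an apparent Kd for block of peak K+ current was calculated.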

[17] = molecular target: Potassium voltage-gated channel subfamily A member 6 (Homo sapiens, UniProt P17658); assay: Blockade of peak K+ currents against Kv1.6 gene; type: functional; summary of the method: as §8
Sequence of Potassium voltage-gated channel subfamily A member 6 (P17658 whole entry): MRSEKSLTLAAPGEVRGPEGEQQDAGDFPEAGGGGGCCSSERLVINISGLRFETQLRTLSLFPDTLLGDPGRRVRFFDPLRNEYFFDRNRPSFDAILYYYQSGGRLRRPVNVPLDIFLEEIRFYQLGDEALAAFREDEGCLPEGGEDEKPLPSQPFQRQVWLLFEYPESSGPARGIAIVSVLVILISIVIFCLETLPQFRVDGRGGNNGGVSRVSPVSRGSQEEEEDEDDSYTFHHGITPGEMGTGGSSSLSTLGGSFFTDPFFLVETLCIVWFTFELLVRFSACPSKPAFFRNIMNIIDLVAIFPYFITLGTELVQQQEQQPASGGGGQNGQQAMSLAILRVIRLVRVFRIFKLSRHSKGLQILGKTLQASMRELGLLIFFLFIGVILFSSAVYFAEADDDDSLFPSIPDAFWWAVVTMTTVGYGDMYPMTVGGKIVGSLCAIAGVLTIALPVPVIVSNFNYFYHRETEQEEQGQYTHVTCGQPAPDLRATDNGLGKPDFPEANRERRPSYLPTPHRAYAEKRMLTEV

[18] = Compound was tested for production of single oxygen, measured as decrease in absorbance of N,N-dimethyl-p-nitrosoaniline (RNO) at 440 nm after 5 hr of UV-A irradiation; type: ADME; settings: 10 µM
Summary of the method: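 Singlet oxygen from compound at 10 µM was measured in O2-saturated solution by bleaching of N,N-dimethyl-p-nitrosoaniline. The read-out was the fall in absorbance at 440 nm after 5 h of UV-A (4.5 mW/cm2, incident dose 81 J/cm2).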

T1 sequence (Q09470 whole entry): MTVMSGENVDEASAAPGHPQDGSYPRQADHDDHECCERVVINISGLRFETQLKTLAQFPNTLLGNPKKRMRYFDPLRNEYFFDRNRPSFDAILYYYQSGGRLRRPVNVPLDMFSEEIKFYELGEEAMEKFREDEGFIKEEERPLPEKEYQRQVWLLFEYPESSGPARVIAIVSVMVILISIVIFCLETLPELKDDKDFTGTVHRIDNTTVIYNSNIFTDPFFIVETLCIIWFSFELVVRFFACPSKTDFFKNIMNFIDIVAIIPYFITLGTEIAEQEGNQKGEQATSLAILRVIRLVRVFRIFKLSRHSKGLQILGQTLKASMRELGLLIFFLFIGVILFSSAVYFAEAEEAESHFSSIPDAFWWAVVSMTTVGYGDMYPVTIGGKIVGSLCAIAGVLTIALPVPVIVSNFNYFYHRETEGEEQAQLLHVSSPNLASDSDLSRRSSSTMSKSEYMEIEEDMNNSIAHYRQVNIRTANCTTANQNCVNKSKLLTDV

Compound	BK [1]	Selectivity [2]	Dose modification (Artemia salina [4])	ΔTm (Nucleic Acid [9])	ΔTm (Nucleic Acid [10])	LC50 [11]	LC50 [12]	further results
C=CCOCc1c2ccoc2c(OC)c2oc(=O)ccc12	24%	6						
COCc1cc(=O)oc2cc3occ(C)c3cc12	52%	17	>40	> 20 °C	0.5 °C	2.5 µM	> 100 µM	O2 production [3]: 43%; Kd [5]: 213 µM; Kd [6]: 90 µM; Kd [7]: 56 µM; Kd [8]: 18 µM
CC[N+](CC)(CC)Cc1c2ccoc2c(OC)c2oc(=O)ccc12	20%	7						
CCOCc1c2ccoc2c(OC)c2oc(=O)ccc12	16%	2		1.5 °C	2 °C			O2 production [13]: 7%
COc1c2occc2cc2ccc(=O)oc12 [METHOXSALEN]	5%	4	>40	10 °C	1 °C	2.2 µM	> 100 µM	O2 production [3]: 9%
Cc1cc(=O)oc2cc3c(cc12)C(C)CO3 (centres undefined)	45%	22	>4					LC50 (Artemia salina [14]): 25 µM; LC50 (Artemia salina [15]): > 100 µM
O=c1ccc2cc3c(-c4ccccc4)coc3cc2o1	68%	1.4						
CCOc1cc(OCC)c2c(COC)cc(=O)oc2c1	35%	1.8						
CCOc1c2ccoc2c(OCC)c2oc(=O)ccc12	75%	14		0.5 °C	0.5 °C	> 100 µM	> 100 µM	O2 production [3]: -4%; Kd [5]: 178 µM; Kd [6]: 28 µM; Kd [7]: 167 µM; Kd [8]: 23 µM
COCc1c(C)oc2c(C)c3oc(=O)cc(C)c3cc12	31%	11	>5	> 20 °C	0.5 °C	20 µM	> 100 µM	O2 production [13]: 50%
Cc1coc2cc3oc(=O)cc(C)c3cc12	25%	8	>150					LC50 (Artemia salina [14]): 0.7 µM; LC50 (Artemia salina [15]): > 100 µM
COc1c2ccoc2cc2oc(=O)ccc12 [BERGAPTEN]	52%	14	>40	13 °C	0.5 °C	2.5 µM	> 100 µM	Kd [16]: 177 µM; Kd [17]: 187 µM; Kd [5]: 111 µM; Kd [6]: 101 µM; Kd [7]: > 200 µM; Kd [8]: 41 µM; O2 production [18]: 5%
COc1c2c(cc3ccc(=O)oc13)CCO2	4%	5						
CC[N+](CC)(CC)Cc1c(C)oc2c(C)c3oc(=O)cc(C)c3cc12.[Cl-]	27%	5		16 °C	7 °C			O2 production [13]: 66%
Cc1coc2cc3oc(=O)cc(CO)c3cc12	11%	4						
COCc1c2ccoc2c(OC)c2oc(=O)ccc12	14%	3						LC50 (Artemia salina [14]): > 100 µM; LC50 (Artemia salina [15]): > 100 µM
CC1COc2cc3oc(=O)ccc3cc21 (centres undefined)	23%	3	>4	0.5 °C	0.5 °C	25 µM	> 100 µM	O2 production [3]: 100%
CCOCc1c(C)oc2c(C)c3oc(=O)cc(C)c3cc12	55%	6		> 20 °C	1 °C			O2 production [13]: 50%
COc1c2ccoc2c(OC)c2oc(=O)ccc12 [ISOPIMPINELLIN]				1 °C	0.5 °C	> 100 µM	> 100 µM	O2 production [13]: -5%
COCc1cc(=O)oc2cc3occ(-c4ccccc4)c3cc12	27%	2						
Cc1coc2cc3oc(=O)ccc3cc12	63%	15	>200	9 °C	1 °C	0.5 µM	> 100 µM	O2 production [3]: 71%
COCc1c2occc2c(OC)c2ccc(=O)oc12	35%	26		1 °C	1 °C	> 100 µM	> 100 µM	O2 production [13]: 4%; Kd [6]: 28 µM
CCOc1cc(OCC)c2ccc(=O)oc2c1	40%	0.7						
COc1c2occc2c(COC(C)C)c2ccc(=O)oc12	10%	3						
